Screens (PubChem BioAssay)
MT stabilize HCS: stabilizes microtubules in HeLa cells; HeLa tubulin immunostaining HCS, 24 h; share of cells brighter than vehicle mean+2SD; % tubulin-high responders, % at 10 µM; 200,000 compounds, 0.83% hits; AID 2205;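 active = plate Z-score above 3 for both tubulin-high and condensed-nucleus cell shares, with cell loss under 80%, at 10 µM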;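 also: anti alpha tubulin signal scored within the nucleus-defined area of each cell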
Ins promoter up: MIN6 insulin promoter up-regulation; MIN6 insulin promoter-GFP reporter, high-content imaging; active compounds read high; 190,000 compounds, 0.3% hits; z-score at 5 µM; AID 1625;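 active = z-score above 3 at 5 µM with at least 500 cells counted in the well; inconclusive = wells under 500 cells, flagged as cytotoxic or low count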
Autophagy mod: alters autophagy in cells; MEF GFP-LC3 puncta imaging; test concentration mostly 10 µM; calls only at 10 µM (by protocol); 190,000 compounds, 0.98% hits;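 active = percentage of spot-positive cells more than 3 SD above its plate mean, without a fluorescence outlier flag or 80% toxicity; inconclusive = no clear call, values can overlap the other calls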
b-catenin transl: modulators of beta-catenin nuclear translocation; HeLa beta-catenin nuclear translocation, immunofluorescence imaging; AID 1665; nuclear translocation activity, % at 5 µM; 190,000 compounds, 0.3% hits;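 active = nuclear translocation activity above 50% at 5 µM, with a well cell count of 50 or more; inconclusive = wells under 50 cells across six images, flagged as toxic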;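 also: per-cell ratio of nuclear to cytoplasmic median beta-catenin stain intensity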
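Assay system: human HeLa cells, native beta-catenin; doses: 5 µM primary, 0.02–20 µM confirmation; incubation: compound treatment 24 h, 37°C, 5% CO2; technique: fluorescence imaging of beta-catenin antibody stain plus DAPI; measure: % activation, nuclear-to-cytoplasmic median beta-catenin signal ratio per cell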
Hits are given with their value; – = inactive; ? = inconclusive; · = no result shown; + = active, no number. The list is not random: actives were taken first. Their share in the collection is about 1.9%.

SMILES	MT stabilize HCS	Ins promoter up	Autophagy mod	b-catenin transl
O=C(Nc1ccc(N2CCCC2)cc1)c1ccc([N+](=O)[O-])cc1Cl	–	–	–	–
CCn1c(CC(=O)Nc2ccccc2)nnc1SCc1nc2ccccc2c(=O)[nH]1	·	–	·	–
CC(=O)Nc1ccc(S(=O)(=O)N2CCN(Cc3cccs3)CC2)cc1	–	–	–	–
Cc1noc(C)c1COc1ccc(CC(=O)NCc2ccccc2)cc1	19.7	–	–	–
O=C(NC1CCN(C(=O)N2c3ccccc3Sc3ccccc32)CC1)c1ccccc1Cl	–	–	–	–
O=C(NNC(=S)Nc1ccccc1Cl)c1ccncc1	·	–	·	–
Nc1c(C(=O)NC23CC4CC(CC(C4)C2)C3)sc2nc3c(c(C(F)(F)F)c12)CCC3	–	–	+	–
CCN(C(=O)CSc1nnc(C)n1Cc1ccccc1)C1CCS(=O)(=O)C1 (stereo not drawn)	–	–	+	–
CCCCOc1ccc2c(c1)/C(=C(\C(Cl)=C(Cl)Cl)[N+](=O)[O-])N2	9.9	–	–	–
CSc1nnc2c(n1)OC(c1ccccn1)N(C(C)=O)c1ccccc1-2 (stereo not drawn)	–	–	–	–
CCOc1ccc(/C(C)=N/N2C(=O)C(CC(=O)Nc3ccc(OC)cc3[N+](=O)[O-])SC2=Nc2cccc(C)c2C)cc1 (stereo not drawn)	–	–	–	–
Cc1nc2c(C)cccc2cc1C(=O)N/N=C/c1ccc(N(C)C)cc1	40.0	–	–	–
O=C1NC2(CCN(Cc3ccccc3)CC2)Oc2ccccc21	–	·	–	–
Cc1cc(N2CCN(c3nc(N4CCOCC4)nc4ccccc34)CC2)c2ccccc2n1	–	·	+	·
CCOC(=O)c1sc(NC(=O)CSc2nc3c(cc2C#N)CCC3)c(C#N)c1C	–	·	–	·
O=C(O)c1cccc(COCC(F)(F)C(F)F)c1	–	–	+	–
CC(c1ccco1)N(C(=O)c1ccccc1NS(=O)(=O)c1ccc(Cl)c([N+](=O)[O-])c1)c1ccccn1 (stereo not drawn)	–	–	–	·
O=C(N/N=C/c1cccs1)[C@H]1C[C@@H]1c1ccccc1	–	–	–	–
CC(C)S(=O)(=O)c1csc(NC(=O)Nc2cccc([N+](=O)[O-])c2)c1Cl	·	–	·	–
Cc1ccc(-c2csc3nc4c5ccccc5c(NCCCN(C)C)nn4c(=O)c23)cc1	76.9	–	+	–
CCOC(=O)CN1CC23C=CC(O2)C(C(=O)Nc2cc(OC)ccc2OC)C3C1=O (stereo not drawn)	–	4.17	–	–
Cc1occc1C(=O)NC(C)c1ccc2c(c1)OCO2 (stereo not drawn)	–	–	–	–
O=C(OCn1ncc(Br)c(Br)c1=O)c1c(F)cccc1F	–	?	+	–
COc1ccc(OC)c(-c2c(C#N)c(N)nc3c2c(=O)nc2sccn23)c1	–	–	+	–
Cc1cnc(C(=O)N2CCCC(C(=O)c3cccc(OC(C)C)c3)C2)cn1 (stereo not drawn)	·	–	–	–
SMILES	MT stabilize HCS	Ins promoter up	Autophagy mod	b-catenin transl
CCOC(=O)c1[nH]c(C)c(C(=O)Nc2cc(OC)ccc2OC)c1C	27	–	–	56
CCOC(=O)CSC1=NC(=O)/C(=C\c2ccc(Cl)cc2)S1	–	–	–	–
CCOC(=O)c1cc(-c2ccc3c(c2)OCCO3)n[nH]1	–	–	–	–
Oc1c(Cl)cc(Cl)cc1C1Nc2ccccc2-n2cccc21 (stereo not drawn)	·	–	·	–
COc1ccccc1/C=N/N1C(=O)C(CC(=O)Nc2ccc([N+](=O)[O-])cc2OC)SC1=Nc1cccc(C)c1C (stereo not drawn)	18.9	·	–	–
Cc1cc(NC(c2ccc(Cl)cc2)c2ccc3cccnc3c2O)no1 (stereo not drawn)	–	·	+	·
Cc1cccc(N2CCN(C(=O)c3ccc(CS(=O)(=O)c4ccccc4C)o3)CC2C)c1 (stereo not drawn)	18.6	–	–	109.1
O=C(Nc1ccc2c(c1)OCO2)c1noc2c1CCCCC2	–	–	+	–
CCOc1cc(C(=O)N/N=C/C(Br)=C/c2ccccc2)cc(OCC)c1OCC	9.1	–	–	·
CCOC(=O)c1cc2occc2n1Cc1c(F)cccc1Cl	–	–	–	–
CCOC(=O)c1c(Nc2ccc(Cl)cc2)sc(/C=C2\C=Nc3ccccc32)c1O	–	·	+	–
N#Cc1cc2ccccc2nc1N	–	–	+	–
C/C(=N/NC(=O)c1cccs1)c1cccs1	·	·	·	–
Nc1nccc(-c2ccc(-n3cccc3)cc2)n1	–	–	–	–
N=C1S/C(=C\c2ccc(-c3cccc(Cl)c3)o2)C(=O)N1c1nccs1	–	–	+	–
O=C(CCCOc1ccc(Cl)cc1Cl)n1nnc2ccccc21	–	–	–	–
Cc1ccc(-n2ncc(-c3nn[nH]n3)c2N)cc1	·	–	·	–
O=c1[nH]c(-c2ccccc2F)nc2c1sc(=S)n2Cc1ccccc1	–	–	+	–
Cc1nn(CC(=O)OCC(=O)NC(C)c2ccccc2)c(C)c1[N+](=O)[O-] (stereo not drawn)	–	·	–	–
Cn1c(=O)oc2cc(S(=O)(=O)N3CCC(C(=O)NCc4cccs4)CC3)ccc21	–	–	–	·
Cc1ccc(C)c(OCC(=O)N/N=C/c2c(C)nn(-c3ccccc3)c2Cl)c1	21	–	–	–
O=C(/C(=C/c1ccc(Cl)cc1)c1nc2ccccc2[nH]1)c1cccs1	27.5	?	+	–
Nc1c(C(=O)Nc2ccc(S(=O)(=O)N3CCCC3)cc2)sc2nc3ccc(OC(F)(F)F)cc3cc12	–	–	+	–
Cc1ccc(CSc2ncn(-c3ccccc3)n2)cc1	–	·	–	–
COc1ccc(/C=N/Nc2cc(N3CCCC3)nc(N3CCCC3)n2)cc1	–	–	+	–
SMILES	MT stabilize HCS	Ins promoter up	Autophagy mod	b-catenin transl
Cc1cc(NC(=O)NC2CC(=O)N(c3ccc4c(c3)OCCO4)C2)no1 (stereo not drawn)	–	–	–	–
CO/N=C(\c1nonc1N)N1CCN(c2ccc(Cl)cc2[N+](=O)[O-])CC1	–	·	–	·
O=C(COc1cccc2cccnc12)N/N=C/c1ccccc1O	·	–	·	–
CCN1CCN(C(c2cc3cccc(C)c3[nH]c2=O)c2nnnn2Cc2ccccc2)CC1 (stereo not drawn)	–	–	–	–
COc1cccc(NC(=O)Nc2ccccc2C(N)=O)c1	–	–	–	–
Cc1[nH]c(C(=O)N/N=C/c2ccc(C(=O)O)cc2)c(C)c1C(=O)N/N=C/c1ccc(C(=O)O)cc1	–	–	–	–
CCn1c2ccccc2c2cc(NC(=O)c3cccc(OC)c3OC)ccc21	–	–	–	–
COc1ccc(-c2cnnc(N/N=C/c3ccc(-c4ccc([N+](=O)[O-])cc4)o3)n2)cc1	39.7	–	–	81.3
CCOC(=O)c1c(C)c(C(=O)Nc2cc(OC)ccc2OC)c(C)n1CC	25	–	–	–
CCN(CC)c1ccc(/C=N/NC(=O)c2ccco2)cc1	20	–	–	·
Cc1cc(S(=O)(=O)NC2CCCCC2)c(C)s1	–	3.49	–	–
COc1ccc(-n2c(C)cc(C(=O)CN3C(=O)C(=O)N(Cc4ccccc4)C3=O)c2C)cc1	12.8	–	–	–
O=C(Nc1ccccc1)c1ccc(NCCN2C(=O)CCC2=O)c([N+](=O)[O-])c1	–	–	–	–
COc1ccc(NC(=S)NC(NC(=O)c2cccc(Cl)c2)C(Cl)(Cl)Cl)c([N+](=O)[O-])c1 (stereo not drawn)	–	·	+	–
Oc1ccccc1/C=N/Nc1cccc2cccnc12	–	–	+	–
